Measurements reported in article PMC11682233 (Scientific Reports, 2024).

Legend:
[1] = system: non-phosphorylated β-catenin; assay: Western immunoblotting of Wnt signaling proteins in SUNE5-8F cells; format: cell-based; details: IC25 and IC50 doses, 48 h
Procedure, shortened: (§1)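 Lysates spun at 12,000 × g, 10 min, 4 °C; Bradford assay. 10% SDS-PAGE, nitrocellulose transfer, 5% BSA block 1 h, primary antibody overnight at 4 °C, HRP secondary 1 h at room temperature, ECL detection. Band densities normalised to β-actin, expressed relative to untreated control.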

[2] = system: NPC cells; assay: Preliminary NPC cytotoxicity screening; format: cell-based; details: MTT, 48 h
Procedure, shortened: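 3,000 NPC cells per well, plated 24 h, then given fresh medium with test compound at 0.1, 1, 10 or 100 µM for 48 h; cisplatin served as positive control. MTT at 0.5 mg/mL final in RPMI for 3 h at 37 °C. Formazan dissolved in DMSO, absorbance read at 540 nm. Run in triplicate; t-test, p < 0.05 significant.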

[3] = system: SUNE6-10B; assay: Clonogenic; format: cell-based
[4] = system: phosphorylated LRP6; assay: Western immunoblotting of Wnt signaling proteins in SUNE5-8F cells; format: cell-based; details: IC25 and IC50 doses, 48 h
Procedure, shortened: as §1

[5] = system: SUNE5-8F; assay: Clonogenic; format: cell-based
[6] = target: T1, FZD10 recombinant proteoliposome (Homo sapiens, UniProt Q9ULW2); assay: STD-NMR; format: binding; details: 230 nM protein, 0.3–1.5 µM ligand, D2O, 298 K
T1 sequence (Q9ULW2 21-581): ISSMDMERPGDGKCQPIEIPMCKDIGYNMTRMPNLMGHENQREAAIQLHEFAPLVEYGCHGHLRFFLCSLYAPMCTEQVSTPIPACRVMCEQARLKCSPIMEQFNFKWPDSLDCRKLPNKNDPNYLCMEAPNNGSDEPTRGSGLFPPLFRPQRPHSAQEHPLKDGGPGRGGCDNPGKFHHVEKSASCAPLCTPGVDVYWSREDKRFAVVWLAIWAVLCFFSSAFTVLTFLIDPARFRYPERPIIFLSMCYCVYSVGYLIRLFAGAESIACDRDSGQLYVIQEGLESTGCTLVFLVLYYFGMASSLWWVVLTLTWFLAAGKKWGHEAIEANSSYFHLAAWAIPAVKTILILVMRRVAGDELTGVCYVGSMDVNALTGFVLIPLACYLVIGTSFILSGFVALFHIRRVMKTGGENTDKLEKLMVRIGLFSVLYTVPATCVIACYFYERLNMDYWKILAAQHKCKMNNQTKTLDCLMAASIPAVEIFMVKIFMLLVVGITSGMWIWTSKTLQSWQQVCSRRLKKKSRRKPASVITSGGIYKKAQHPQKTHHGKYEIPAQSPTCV
Procedure, shortened: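 STD-NMR at 600 MHz on a cryoprobe-equipped spectrometer, with the residual D2O peak (δH 4.70) as chemical shift reference. 1H spectral width 9600 Hz, 30° pulse angle, 2.5 s recycle delay, 8 scans.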

[7] = system: non-phosphorylated β-catenin; assay: Western immunoblotting of Wnt signaling proteins in SUNE6-10B cells; format: cell-based; details: IC50 dose, 48 h
Procedure, shortened: as §1

[8] = system: phosphorylated LRP6; assay: as above; format: cell-based; details: IC50 dose, 48 h
Procedure, shortened: as §1

[9] = IC25 dose (doxazosin 7 µM, nicergoline 20 µM)
[10] = IC50 dose (rilpivirine 4 µM, doxazosin 14 µM, nicergoline 40 µM)
[11] = IC25 dose (rilpivirine 2 µM, doxazosin 7 µM, nicergoline 20 µM)

Row | STD signals (binding to FZD10) [6] | SMILES | expression of active β-catenin (non-phosphorylated β-catenin) [1] | 50% inhibition cutoff at 100 µM [2] | colony formation [3, 9] | colony formation [3, 10] | expression of phosphorylated LRP6 [4] | colony formation [5, 11] | colony formation [5, 10] | expression level of active β-catenin [7] | expression of phosphorylated LRP6 [8] | colony formation ([5]; 8 µM)
1 | STD signals for H5 and H6 | COc1cc2nc(N3CCN(C(=O)C4COc5ccccc5O4)CC3)nc(N)c2cc1OC (centres unmarked) [Doxazosin] | decreased | met the 50% inhibition cutoff at 100 µM | suppressed the colony formation | suppressed the colony formation | decreased | suppressed the colony formation | suppressed the colony formation | – | – | –
2 | STD signals corresponding to H2 and H3 | CO[C@]12C[C@@H](COC(=O)c3cncc(Br)c3)CN(C)[C@@H]1Cc1cn(C)c3cccc2c13 [Nicergoline] | decreased | met the 50% inhibition cutoff at 100 µM | suppressed the colony formation | suppressed the colony formation | decreased | suppressed the colony formation | suppressed the colony formation | decreased | – | –
3 | STD signals from H2 | Cc1cc(/C=C/C#N)cc(C)c1Nc1ccnc(Nc2ccc(C#N)cc2)n1 [Rilpivirine] | decreased | met the 50% inhibition cutoff at 100 µM | – | reduced the colony formation ability | decreased | no impact | reduced the colony formation ability | decreased | reduced | –
4 | STD signals from H2, H3,4, and H5,6 | COc1cc2nc(N3CCN(C(=O)c4ccco4)CC3)nc(N)c2cc1OC [Prazosin] | decreased | met the 50% inhibition cutoff at 100 µM | – | – | decreased | – | – | decreased | – | inhibited colony formation
